ChEMBL document CHEMBL1212711, “Mechanistic and functional insights into fatty acid activation in Mycobacterium tuberculosis” (Nat Chem Biol, 2009)
pIC50, pKi: −log10 of the molar value. Values after ≈ are worked out from the molar mass of the structure shown. Active and inactive are the calls of the source. The calls are words filed in the database; no cut-off is given here.

Assays:
[1] = tested on: Rhodococcus sp.; test: Activity at Rhodococcus sp. FAAL expressed in Escherichia coli assessed as palmitoyl-CoA formation at 1 mM by TLC method
Procedure, shortened: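 Recombinant Rhodococcus ro_4064 protein expressed in E. coli, assayed cell-free with palmitic acid as substrate, with or without 1 mM CoASH. Products separated by TLC and detected by autoradiography.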

[2] = tested on: Mycobacterium tuberculosis H37Rv; test: Activity at Mycobacterium tuberculosis H37Rv FACL19 assessed as acy-CoA formation by radio-TLC assay
[3] = (§1) Inhibition of Mycobacterium tuberculosis H37Rv FAAL19
Procedure, shortened: (§2)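 Purified enzyme pre-incubated with increasing LAMS concentrations, then activity measured by radio-TLC acyl-adenylation assay. Dose-response data fitted to the Morrison tight-binding equation using enzyme concentration to obtain apparent Ki.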

[4] = (§3) Inhibition of Mycobacterium tuberculosis H37Rv FACL28; procedure, shortened: as §2
[5] = tested on: Mycobacterium tuberculosis H37Rv; test: Activity at Mycobacterium tuberculosis H37Rv FAAL28 assessed as conversion of lauroyl-AMP to lauryl-CoA by radio-TLC assay
[6] = tested on: Mycobacterium tuberculosis H37Rv; test: Stabilization of Mycobacterium tuberculosis H37Rv FACL19 assessed as protection against proteolysis
Procedure, shortened: (§4)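 Limited tryptic proteolysis of purified protein in the presence of increasing LAMS concentrations. Protection from fragmentation taken as a sign of binding-induced conformational change.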

[7] = tested on: Mycobacterium tuberculosis; test: Antimicrobial activity against Mycobacterium tuberculosis H37Rv assessed decrease in SL-1 biosynthesis by [14C]propionate incorporation assay; format: functional, organism-based
Procedure, shortened: (§5)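 Mid-log H37Rv cultures (10 ml) given 5 μCi ^14C-propionate (methylated lipids) or ^14C-acetate (fatty/mycolic acids) plus various LAMS concentrations. Incubated 16 h at 37°C. Mycolic acids and total extractable lipids then analysed.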

[8] = tested on: Mycobacterium tuberculosis; test: Antimicrobial activity against Mycobacterium tuberculosis H37Rv assessed as occurrence of irregular cell shape by transmission electron microscopy; format: functional, organism-based
[9] = tested on: Mycobacterium tuberculosis; test: Antimicrobial activity against Mycobacterium tuberculosis H37Rv assessed as concentration required for 100-fold reduction in bacterial CFU; format: functional
Procedure, shortened: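 H37Rv culture serially diluted and plated on Middlebrook 7H10 agar with OADC containing various concentrations of the acyl-AMS analogue. Colonies counted after two weeks at 37°C. MIC is the concentration giving a 10^2-fold CFU reduction.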

[10] = tested on: Mycobacterium tuberculosis H37Rv; test: Stabilization of Mycobacterium tuberculosis H37Rv FAAL28 assessed as protection against proteolysis; procedure, shortened: as §4
[11] = tested on: Mycobacterium tuberculosis; test: Antimicrobial activity against Mycobacterium tuberculosis H37Rv assessed as reduction in appearance of dense granular cytoplasm by transmission electron microscopy; format: functional, organism-based
[12] = tested on: Mycobacterium tuberculosis H37Rv; test: Binding affinity to Mycobacterium tuberculosis H37Rv FAAL19 assessed as noncovalent protein-ligand interaction by mass spectroscopy
Procedure, shortened: (§6)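 Purified enzyme–inhibitor (EI*) complex extracted with ethyl acetate. Released acyl-AMS detected by mass spectrometry to test for non-covalent versus covalent binding.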

[13] = tested on: Mycobacterium tuberculosis; test: Antimicrobial activity against Mycobacterium tuberculosis H37Rv assessed as degeneration of peptidoglycan layer in cell wall by transmission electron microscopy; format: functional, organism-based
[14] = tested on: Mycobacterium tuberculosis H37Rv; test: as §1; details: TDE = time-dependent effect; procedure, shortened: as §2
[15] = tested on: Mycobacterium tuberculosis H37Rv; test: as §3; details: TDE = time-dependent effect; procedure, shortened: as §2
[16] = tested on: Mycobacterium tuberculosis; test: Antimicrobial activity against Mycobacterium tuberculosis H37Rv assessed decrease in fatty acid biosynthesis by [14C]-acetate incorporation assay; format: functional, organism-based; procedure, shortened: as §5
[17] = tested on: Mycobacterium tuberculosis; test: Antimicrobial activity against Mycobacterium tuberculosis H37Rv assessed decrease in PDIM biosynthesis by [14C]propionate incorporation assay; format: functional, organism-based; procedure, shortened: as §5
[18] = tested on: Mycobacterium tuberculosis; test: Antimicrobial activity against Mycobacterium tuberculosis H37Rv assessed decrease in mycolic acid biosynthesis by [14C]-acetate incorporation assay; format: functional, organism-based; procedure, shortened: as §5
[19] = tested on: Mycobacterium tuberculosis; test: Antimicrobial activity against Mycobacterium tuberculosis MC2 assessed as concentration required for 100-fold reduction in bacterial CFU; format: functional
Procedure, shortened: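 Susceptibility followed by CFU counts on plates containing various inhibitor concentrations. MIC99 is taken as the concentration causing a 10^2 reduction in colony forming units.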

[20] = tested on: Mycobacterium tuberculosis H37Rv; test: Binding affinity to Mycobacterium tuberculosis H37Rv FACL28 assessed as noncovalent protein-ligand interaction by mass spectroscopy; procedure, shortened: as §6
[21] = tested on: Mycobacterium tuberculosis; test: Antimicrobial activity against Mycobacterium tuberculosis H37Rv assessed as degeneration of lipid layer in cell wall by transmission electron microscopy; format: functional, organism-based

Which results are given for CC(C)(COP(=O)(O)OP(=O)(O)OC[C@H]1O[C@@H](n2cnc3c(N)ncnc32)[C@H](O)[C@@H]1OP(=O)(O)O)[C@@H](O)C(=O)NCCC(=O)NCCS [COENZYME_A]?
Activity [1]: inactive; Activity [2]: Active; pIC50 [3]: 5.90; pKi ([3]; read-out: Ki(app)): 5.31; pIC50 [4]: 5.92; Activity [5]: inactive

What does the source list for CCCCCCCCCCCC(=O)NS(=O)(=O)OC[C@H]1O[C@@H](n2cnc3c(N)ncnc32)[C@H](O)[C@@H]1O?
Activity [6]: Dose-dependent effect; Activity [7]: Active; Activity [8]: Active; MIC99 [9]: 100 µM (≈ 52.9 µg/mL); Activity [10]: Dose-dependent effect; Activity [11]: Active; Activity [12]: Active; Activity [13]: Active; inhibition [14]: tde; inhibition [15]: tde; Activity [16]: inactive; Activity [17]: Active; Activity [18]: Dose-dependent effect; MIC99 [19]: 215 µM (≈ 114 µg/mL); Km [20]: 24 µM; Activity [21]: Active
